Data as given in ChEMBL document CHEMBL1156517, “Targeting thyroid hormone receptor-beta agonists to the liver reduces cholesterol and triglycerides and improves the therapeutic index” (Proc Natl Acad Sci U S A, 2007).
pKi: −log10 of the molar value. Activity calls are given as the source filed them. The rule behind the calls is not given here.

Experiments:
Rattus norvegicus [1] = experiment: Toxicity in Sprague-Dawley rat assessed as suppression of thyroid hormone axis measured by decrease in total 3,5,3',5'-tetraiodo-L-thyronine level at 30 mg/kg, po after 7 weeks; assay type: organism-based; design: dose 30 mg/kg, route oral; settings: in vivo, 1176 h
Rattus norvegicus [2] = experiment: Toxicity in Sprague-Dawley rat assessed as suppression of thyroid hormone axis measured by decrease in free 3,5,3',5'-tetraiodo-L-thyronine level at 30 mg/kg, po after 7 weeks; assay type: organism-based; design: dose 30 mg/kg, route oral; settings: in vivo, 1176 h
Outline: (§1)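 Male SD rats (n = 5–6 per group; baseline group n = 8) given vehicle (0.5% CMC/1% Lutrol F68) or drug orally once daily. One group per cohort weighed and killed by decapitation without anesthesia after 1, 2, 4 and 7 weeks. Trunk-blood serum assayed for total/free T3 and T4; TSH by [125I] radioimmunoassay with magnetic separation. Pituitary TSHβ mRNA also measured.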

Rattus norvegicus [3] = experiment: Toxicity in Sprague-Dawley rat assessed as suppression of thyroid hormone axis measured by decrease in serum TSH level at 30 mg/kg, po after 7 weeks; assay type: organism-based; design: dose 30 mg/kg, route oral; settings: in vivo, 1176 h
Rattus norvegicus [4] = experiment: Toxicity in Sprague-Dawley rat assessed as suppression of thyroid hormone axis measured by decrease in TSH-beta mRNA level at 30 mg/kg, po after 7 weeks; assay type: organism-based; design: dose 30 mg/kg, route oral; settings: in vivo, 1176 h; outline: as §1
Mus musculus [5] = experiment: Effect on hepatic LDLR mRNA level in diet-induced obese C57BL/6 mouse at 10 mg/kg, po after 8 hrs by RT-PCR; assay type: functional
Outline: (§2)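 Single oral dose in male DIO mice: C57BL/6 mice, about 4 weeks old at start, fed a 60% fat (by kcal) diet for about 170 days. Hepatic LDLR mRNA read out at early time points (3 and 8 h) after dosing.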

Rattus norvegicus [6] = experiment: Effect on body weight in Sprague-Dawley rat at 1 mg/kg/day, po after 8 days; assay type: functional
Rattus norvegicus [7] = experiment: Effect on food intake in Sprague-Dawley rat at 1 mg/kg/day, po after 8 days; assay type: functional
[8] = biological target: Thyroid hormone receptor alpha (Homo sapiens, UniProt P10827); experiment: Displacement of [125I]T3 from recombinant thyroid hormone receptor alpha expressed in sf9 cells by scintillation proximity assay
Chain of Thyroid hormone receptor alpha (P10827 whole entry): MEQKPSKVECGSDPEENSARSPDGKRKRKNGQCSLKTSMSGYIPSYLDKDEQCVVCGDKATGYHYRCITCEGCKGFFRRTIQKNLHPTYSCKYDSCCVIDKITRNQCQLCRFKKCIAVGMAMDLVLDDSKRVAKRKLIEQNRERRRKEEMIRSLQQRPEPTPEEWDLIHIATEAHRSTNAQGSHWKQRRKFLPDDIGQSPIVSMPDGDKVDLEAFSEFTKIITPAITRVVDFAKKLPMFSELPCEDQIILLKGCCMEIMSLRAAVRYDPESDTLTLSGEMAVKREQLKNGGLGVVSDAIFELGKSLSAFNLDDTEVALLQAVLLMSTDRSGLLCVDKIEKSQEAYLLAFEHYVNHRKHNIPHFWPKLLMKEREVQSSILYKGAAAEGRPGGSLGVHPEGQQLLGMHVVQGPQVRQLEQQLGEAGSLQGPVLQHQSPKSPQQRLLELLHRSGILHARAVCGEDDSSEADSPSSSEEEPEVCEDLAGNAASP

[9] = biological target: Thyroid hormone receptor beta (Homo sapiens, UniProt P10828); experiment: Displacement of [125I]T3 from recombinant thyroid hormone receptor beta expressed in sf9 cells by scintillation proximity assay
Chain of Thyroid hormone receptor beta (P10828 whole entry): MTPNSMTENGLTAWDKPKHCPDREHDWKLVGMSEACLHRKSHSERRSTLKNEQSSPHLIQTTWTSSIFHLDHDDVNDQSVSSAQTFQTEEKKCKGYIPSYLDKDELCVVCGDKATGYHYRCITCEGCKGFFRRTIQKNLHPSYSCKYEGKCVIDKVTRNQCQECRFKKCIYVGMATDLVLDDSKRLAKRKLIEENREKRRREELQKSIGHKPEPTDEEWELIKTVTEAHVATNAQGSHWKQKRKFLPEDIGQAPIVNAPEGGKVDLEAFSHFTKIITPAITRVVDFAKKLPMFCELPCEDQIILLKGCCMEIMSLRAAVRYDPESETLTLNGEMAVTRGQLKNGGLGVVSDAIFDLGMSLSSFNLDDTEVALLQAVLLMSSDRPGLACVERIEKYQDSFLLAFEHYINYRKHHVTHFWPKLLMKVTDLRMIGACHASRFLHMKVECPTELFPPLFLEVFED

[10] = (§3) Activity of CYP3A in Sprague-Dawley rat liver microsome; assay type: ADME; settings: microsomes
CYP3A = experiment: as §3; assay type: ADME; settings: Sprague-Dawley, liver microsomes
[11] = Inhibition of CYP3A in Sprague-Dawley rat liver microsome at 10 uM; assay type: ADME; settings: microsomes
Hepatocyte = experiment: Cmax per10'6 cells in Sprague-Dawley rat hepatocytes at 10 uM; assay type: ADME, Liver; design: dose 10 uM
Outline: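 Freshly isolated rat hepatocytes were incubated with compound. Intracellular levels of the active phosphonate were followed over time and expressed per 10⁶ cells, giving Cmax and tmax.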

[12] = Clearance in Sprague-Dawley rat at 3 mg/kg, iv; assay type: ADME, organism-based; design: dose 3 mg/kg, route intravenous; settings: in vivo
Outline: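 Male SD rats received a single i.v. dose. Clearance and other PK parameters came from plasma concentration–time profiles of both the prodrug and the active phosphonate, values reported as mean ± SEM.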

[13] = Volume of distribution in Sprague-Dawley rat at 3 mg/kg, iv; assay type: ADME, organism-based; design: dose 3 mg/kg, route intravenous; settings: in vivo
Mus musculus [14] = experiment: Decrease in plasma triglyceride level in po dosed diet-induced obese C57BL/6 mouse after 14 days; assay type: functional; design: scale not given: the % may be the effect or the level left
Outline: (§4)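 DIO mice were male C57BL/6 fed a 60%-fat (by kcal) diet from about 4 weeks of age for about 170 days. They were grouped (n = 8) to match cholesterol and body weight. Dosing was oral, once daily for 2 weeks, in 0.5% CMC/1% Lutrol F68. At kill, blood was taken by cardiac puncture for plasma TGs. The liver was removed and weighed, and hepatic TGs were measured.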

Mus musculus [15] = experiment: Decrease in cholesterol level in wild-type C57BL/6 mouse at 5 mg/kg/day once daily for 7 days; assay type: functional, organism-based
Mus musculus [16] = experiment: Decrease in liver triglyceride level in po dosed diet-induced obese C57BL/6 mouse after 14 days; assay type: functional; design: scale not given: the % may be the effect or the level left; outline: as §4
Mus musculus [17] = experiment: Decrease in cholesterol level in LDLR deficient C57BL/6 mouse at 0.5 mg/kg/day once daily for 7 days; assay type: functional, organism-based
Mus musculus [18] = experiment: Decrease in cholesterol level in LDLR deficient C57BL/6 mouse at 5 mg/kg/day once daily for 7 days; assay type: functional, organism-based
Mus musculus [19] = experiment: Decrease in liver weight in po dosed diet-induced obese C57BL/6 mouse after 14 days; assay type: functional; design: scale not given: the % may be the effect or the level left; outline: as §4
Mus musculus [20] = experiment: Decrease in cholesterol level in wild-type C57BL/6 mouse at 0.5 mg/kg/day once daily for 7 days; assay type: functional, organism-based
Mus musculus [21] = experiment: Effect on hepatic LDLR mRNA level in LDLR deficient C57BL/6 mouse at 5 mg/kg/day once daily for 7 days; assay type: functional
Mus musculus [22] = experiment: Decrease in body weight in diet-induced obese C57BL/6 mouse at 30 mg/kg/day, po; assay type: functional; design: scale not given: the % may be the effect or the level left
Mus musculus [23] = experiment: Effect on hepatic LDLR mRNA level in wild-type C57BL/6 mouse at 5 mg/kg/day once daily for 7 days; assay type: functional
Rattus norvegicus [24] = experiment: Effect on fasting blood glucose level in Sprague-Dawley rat at 1 mg/kg/day, po after 8 days by oral glucose tolerance test; assay type: functional
Rattus norvegicus [25] = experiment: Effect on plasma insulin level in Sprague-Dawley rat at 1 mg/kg/day, po after 8 days; assay type: functional
Rattus norvegicus [26] = experiment: Effect on plasma fatty acid level in Sprague-Dawley rat at 1 mg/kg/day, po after 8 days; assay type: functional
Mus musculus [27] = experiment: Effect on hepatic LDLR mRNA level in diet-induced obese C57BL/6 mouse at 10 mg/kg, po after 3 hrs by RT-PCR; assay type: functional; outline: as §2
Rattus norvegicus [28] = experiment: Effect on body weight in Sprague-Dawley rat at 10 mg/kg/day, po after 8 days; assay type: functional
Rattus norvegicus [29] = experiment: Effect on food intake in Sprague-Dawley rat at 10 mg/kg/day, po after 8 days; assay type: functional
Rattus norvegicus [30] = experiment: Effect on fasting blood glucose level in Sprague-Dawley rat at 10 mg/kg/day, po after 8 days by oral glucose tolerance test; assay type: functional
Rattus norvegicus [31] = experiment: Effect on plasma insulin level in Sprague-Dawley rat at 10 mg/kg/day, po after 8 days; assay type: functional
Rattus norvegicus [32] = experiment: Effect on plasma fatty acid level in Sprague-Dawley rat at 10 mg/kg/day, po after 8 days; assay type: functional
Rattus norvegicus [33] = experiment: Effect on body weight in Sprague-Dawley rat at 50 mg/kg/day, po after 8 days; assay type: functional
Rattus norvegicus [34] = experiment: Effect on food intake in Sprague-Dawley rat at 50 mg/kg/day, po after 8 days; assay type: functional
Rattus norvegicus [35] = experiment: Effect on fasting blood glucose level in Sprague-Dawley rat at 50 mg/kg/day, po after 8 days by oral glucose tolerance test; assay type: functional
Rattus norvegicus [36] = experiment: Effect on plasma insulin level in Sprague-Dawley rat at 50 mg/kg/day, po after 8 days; assay type: functional
Rattus norvegicus [37] = experiment: Effect on plasma fatty acid level in Sprague-Dawley rat at 50 mg/kg/day, po after 8 days; assay type: functional
Mus musculus [38] = experiment: Reduction in plasma cholesterol level in po dosed diet-induced obese C57BL/6 mouse after 2 weeks; assay type: functional; design: scale not given: the % may be the effect or the level left
Outline: (§5)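 Male C57BL/6 mice, about 4 weeks old, fed a high-fat diet (60% kcal fat) for about 170 days. Assigned to groups (n = 8) matched for cholesterol and body weight. Dosed orally once daily in 0.5% CMC/1% Lutrol F68 for 2 weeks. Baseline blood taken by tail nick. At end, cardiac-puncture blood used for cholesterol, TGs, glucose and thyroid hormones; liver weighed and hepatic TGs measured.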

Mus musculus [39] = experiment: Reduction in plasma cholesterol level in diet-induced obese C57BL/6 mouse at 3 mg/kg/day, po; assay type: functional; design: scale not given: the % may be the effect or the level left; outline: as §5
Rattus norvegicus [40] = experiment: Increase in hepatic LDLR mRNA level in thyroidectomized Sprague-Dawley rat at 5 mg/kg after 24 hrs by RT-PCR relative to control; assay type: functional
Outline: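 Male thyroidectomized SD rats given 5 mg/kg, with a parallel T₃ arm at 0.5 mg/kg. Hepatic LDLR mRNA quantified by quantitative real-time PCR.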

Mus musculus [41] = experiment: Decrease in plasma triglyceride level in diet-induced obese C57BL/6 mouse at 3 mg/kg/day, po after 14 days; assay type: functional; design: scale not given: the % may be the effect or the level left; outline: as §4
Mus musculus [42] = experiment: Decrease in liver triglyceride level in diet-induced obese C57BL/6 mouse at 3 mg/kg/day, po after 14 days; assay type: functional; design: scale not given: the % may be the effect or the level left; outline: as §4
Mus musculus [43] = experiment: Reduction in blood glucose level in po dosed diet-induced obese C57BL/6 mouse; assay type: functional, organism-based; outline: as §5
Rattus norvegicus [44] = organism: Rattus norvegicus; experiment: Reduction in plasma cholesterol level in cholesterol fed Sprague-Dawley rat; assay type: functional
Rattus norvegicus [45] = experiment: Effect on malic enzyme mRNA expression in po dosed Sprague-Dawley rat liver; assay type: functional, organism-based; settings: TDE = time-dependent effect
Outline: (§6)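 Killed 3, 8 and 24 h post-dose under 2.5% isoflurane. Pituitary and thyroid snap-frozen; liver, heart, soleus, spleen and kidney freeze-clamped. mRNA by quantitative real-time PCR, expressed as fold-change vs vehicle.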

Rattus norvegicus [46] = experiment: Effect on SREBP-1c mRNA expression in po dosed Sprague-Dawley rat liver; assay type: functional, organism-based; settings: TDE = time-dependent effect
Rattus norvegicus [47] = experiment: Effect on LDLR mRNA expression in po dosed Sprague-Dawley rat liver; assay type: functional, organism-based; settings: TDE = time-dependent effect
Rattus norvegicus [48] = experiment: Effect on type 1 iodothyronine deiodinase mRNA expression in po dosed Sprague-Dawley rat liver; assay type: functional, organism-based; settings: TDE = time-dependent effect; outline: as §6

pKi [8]: 4.90 | pKi [9]: 4.84 | Vmax [10]: 2.74 nmol/min/mg | Km (CYP3A): 18.8 µM | Activity [11]: Not Active | Cmax (Hepatocyte): 1.03 nmol | clearance [12]: 193 mL/min/kg | Vd [13]: 14.8 L/kg | Activity (Rattus norvegicus [45]): tde | Activity (Rattus norvegicus [48]): tde
Structure (SMILES): Cc1cc(OCP2(=O)OCC[C@@H](c3cccc(Cl)c3)O2)cc(C)c1Cc1ccc(O)c(C(C)C)c1 (stereo not given in full) [MB07811]
Activity (Rattus norvegicus [1]): Active | Activity (Rattus norvegicus [2]): Active | Activity (Rattus norvegicus [3]): Active | Activity (Rattus norvegicus [4]): Active | fold change (FC) (Mus musculus [5]): 2.01 | Activity (Rattus norvegicus [6]): 42.8 g | Activity (Rattus norvegicus [7]): 15.1% | Activity (Mus musculus [14]): 40% | Activity (Mus musculus [15]): Active | Activity (Mus musculus [16]): 42% | Activity (Mus musculus [17]): inactive | Activity (Mus musculus [18]): inactive | Activity (Mus musculus [19]): 42% | Activity (Mus musculus [20]): Active | Activity (Mus musculus [21]): -10.8% | Activity (Mus musculus [22]): 3% | Activity (Mus musculus [23]): -31.8% | Activity (Rattus norvegicus [24]): 9 mg/dL | Activity (Rattus norvegicus [25]): 0.424 ng/mL | Activity (Rattus norvegicus [26]): 0.454 mM | fold change (FC) (Mus musculus [27]): 1.23 | Activity (Rattus norvegicus [28]): 37.9 g | Activity (Rattus norvegicus [29]): 14.6% | Activity (Rattus norvegicus [30]): 11.8 mg/dL | Activity (Rattus norvegicus [31]): 0.342 ng/mL | Activity (Rattus norvegicus [32]): 0.541 mM | Activity (Rattus norvegicus [33]): 49.3 g | Activity (Rattus norvegicus [34]): 15.6% | Activity (Rattus norvegicus [35]): -0.5 mg/dL | Activity (Rattus norvegicus [36]): 0.402 ng/mL | Activity (Rattus norvegicus [37]): 0.524 mM | Activity (Mus musculus [38]): 61% | Activity (Mus musculus [39]): 51% | fold change (FC) (Rattus norvegicus [40]): 21.063 | Activity (Mus musculus [41]): 38% | Activity (Mus musculus [42]): 69% | Activity (Mus musculus [43]): Active | ED50 (Rattus norvegicus [44]): 0.4 mg/kg | Activity (Rattus norvegicus [46]): tde | Activity (Rattus norvegicus [47]): tde
